This note sets out measurements from ChEMBL document CHEMBL1125420, “Synthesis and biological activity of novel folic acid analogues: pteroyl-S-alkylhomocysteine sulfoximines” (J Med Chem, 1992).

In assay [1] the test system is L1210. The experiment in a line: Compound was tested for release of tritium from 1 uM [5-3H]-dUMP into water at a conc of 0.4 mM enzyme(bovine thymidylate synthase) was added to cell suspension in presence of serine. It counts as functional, Mus musculus. Summed up: (§1)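 L1210 cells (transplanted, harvested), partially permeabilized with dextran sulfate, at (2–5) × 10^7 cells/mL. Preincubated with cofactor 15 min at 37 °C with 0.2 mM NADPH, 1 mM serine or 7.5 mM CH2O, 2-mercaptoethanol, MgCl2, EDTA, NaF, 80 mM Tris-acetate pH 7.4. Then 1 μM [5-3H]dUMP added for 30 min. Where enzyme added, 0.016 unit per 0.15 mL suspension. Tritium in water given as % of total, background-corrected; two experiments in duplicate.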

Assay [2] has as its system L1210. The experiment in a line: Compound was tested for release of tritium from 1 uM [5-3H]-dUMP into water at a con of 0.4 mM and without addition of bovine thymidylate synthase to cell suspension in absence of CH2O. The assay is classed as functional, Mus musculus. The procedure, abridged:
as §1

For assay [3], the system named is L1210. The experiment in a line: (§2) Inhibitory activity against growth of L1210 leukemia cells in culture. It counts as functional, cell-based. To be noted: Mus musculus. Summed up: (§3)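 Murine L1210 leukemia cells, duplicate cultures, exposed to increasing concentrations alongside folic acid for 48 h at 37 °C in RPMI 1640 with 10% fetal calf serum. Cells counted; IC50 (50% inhibition of control growth) read graphically; percent inhibition also taken at 0.5 mM. Averages of two experiments run in duplicate.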

In assay [4] the test system is L1210. The experiment in a line: Compound was tested for release of tritium from 1 uM [5-3H]-dUMP into water at a conc of 0.4 mM enzyme(bovine thymidylate synthase) was added to cell suspension in presence of CH2O. It counts as functional, Mus musculus. Summed up: as §1
Assay [5] concerns L1210. The experiment in a line: Inhibitory activity against growth of L1210 leukemia cells in culture at 0.5 mM. Conditions: Mus musculus. The assay is classed as functional. The procedure, abridged:
as §3

Assay [6] relates to L1210. The experiment in a line: Compound was tested for release of tritium from 1 uM [5-3H]-dUMP into water at a con of 0.4 mM and without addition of bovine thymidylate synthase to cell suspension in absence of serine. It counts as functional, Mus musculus. The procedure, abridged:
as §1

Assay [7] has as its system L1210. The experiment in a line: Compound was tested for release of tritium from 1 uM [5-3H]-dUMP into water at a conc of 0.4 mM, enzyme(bovine thymidylate synthase) was added to cell suspension in presence of serine. It counts as functional, Mus musculus. The procedure, abridged:
as §1

Assay [8] has as its system L1210. Described as §2. It counts as functional, Mus musculus. The procedure, abridged:
as §3

Turning to `CS(=O)(=O)CCC(NC(=O)c1ccc(NCc2cnc3nc(N)nc(O)c3n2)cc1)C(=O)O` (stereo unspecified), the Tritium release in the assay on L1210 [1] is reported as 7.8%; in the assay on L1210 [2], 4.6%; in the assay with L1210 [4] it was 6.7%; with L1210 [6] it was 3.6%. Also, in the assay on L1210 [3], the IC50 came out at 390 µM. The compound also yielded an inhibition at 500 µM with L1210 [5] of 78.6%.

On to `C[S+](=N)([O-])CCC(NC(=O)c1ccc(NCc2cnc3nc(N)nc(O)c3n2)cc1)C(=O)O` (mixture of isomers), for which the Tritium release was determined as 5% with L1210 [2], 9.5% with L1210 [7], 8.3% in the assay with L1210 [4] and 3.9% in the assay with L1210 [6]. Further, in the assay on L1210 [3], the IC50 was 190 µM. Besides, in the assay with L1210 [5], the inhibition at 500 µM stood at 76.4%.

Regarding `CC[S+](=N)([O-])CCC(NC(=O)c1ccc(NCc2cnc3nc(N)nc(O)c3n2)cc1)C(=O)O` (racemic), the Tritium release in the assay on L1210 [1] came out at 8.3%; in the assay with L1210 [2], 4.9%; in the assay with L1210 [4], 6.8%; in the assay on L1210 [6], 4.2%. Besides, the midpoint of inhibition with L1210 [3], the IC50, lay at 220 µM. This compound also gave an inhibition at 500 µM in the assay on L1210 [5] of 80.2%.

Regarding `CCCC[S+](=N)([O-])CCC(NC(=O)c1ccc(NCc2cnc3nc(N)nc(O)c3n2)cc1)C(=O)O` (racemic), the Tritium release with L1210 [1] was 7%; with L1210 [2], 4.4%; in the assay with L1210 [4], 5.8%; in the assay on L1210 [6], 4%. This compound returned an IC50 in the assay on L1210 [3] of 270 µM. In the assay on L1210 [5], this compound had an inhibition at 500 µM of 75.2%.

For `CCC[S+](=N)([O-])CCC(NC(=O)c1ccc(NCc2cnc3nc(N)nc(O)c3n2)cc1)C(=O)O` (racemic), the Tritium release worked out at 9.2% with L1210 [1], 4.3% with L1210 [2], 7.3% in the assay on L1210 [4] and 4.2% in the assay with L1210 [6]. In addition, the midpoint of inhibition with L1210 [3], the IC50, lay at 300 µM. Also, in the assay with L1210 [5], the inhibition at 500 µM came out at 75.2%.

On to `Nc1nc(=O)c2nc(CNc3ccc(C(=O)N[C@@H](CCC(=O)O)C(=O)O)cc3)cnc2[nH]1` [FOLIC ACID], for which the Tritium release in the assay on L1210 [1] was determined as 24.1%; in the assay on L1210 [2], 20.6%; in the assay on L1210 [4] it was 21.8%; in the assay with L1210 [6] it was 19.1%. This compound yielded an IC50 in the assay with L1210 [3] greater than 10000 µM. This compound gave an Inhibition in the assay on L1210 [8] of 33.6%.

One may read the IC50 as the point on the concentration scale where inhibition reaches its midpoint. A high value points to weaker potency. Broadly, the inhibition is the relative decrease from the control value, in per cent. A word on the Inhibition: it is the share of the control response that was lost under treatment. A lower Inhibition goes with a weak effect.
